Measured values taken from ChEMBL document CHEMBL3272012, “5-(Tetradecyloxy)-2-furancarboxylic acid and related hypolipidemic fatty acid-like alkyloxyarylcarboxylic acids” (J Med Chem, 1977).
Blank lines part the entries; values can stand above or below the compound they belong to. Active and inactive are the calls of the source. The rule behind the calls is not given here.

Key:
[1] = tested on: Rattus norvegicus; assay: Hypolipidemic activity in Wistar rat assessed as reduction in plasma cholesterol level at 443 umol/kg/day administered through diet for 4 days; assay type: functional; conditions: 96 h
In short: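 Young male Wistar rats, 170-190 g initial weight, groups of six, given compound mixed thoroughly into Purina Lab Chow ad libitum for 4 or 10 days as stated. Daily dose calculated from food consumption and body weight. Bled by cardiac puncture at end of treatment; plasma cholesterol measured by automated procedure. Expressed as percent reduction versus simultaneous untreated control group; Student's t test.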

[2] = tested on: Rattus norvegicus; assay: Hypolipidemic activity in Wistar rat assessed as reduction in plasma triglyceride level at 443 umol/kg/day administered through diet for 4 days; assay type: functional; conditions: 96 h
In short: (§1)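 Young male Wistar rats (initial weight 170-190 g), groups of six, fed compound mixed into Purina Lab Chow ad libitum for 4 or 10 days; daily dose calculated from food consumption and body weight. Bled by cardiac puncture; plasma cholesterol and triglycerides by automated procedures; percent reduction versus simultaneous untreated controls, Student's t test.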

[3] = tested on: Rattus norvegicus; assay: Increase in cholesterol level in Wistar rat liver at 443 umol/kg/day administered through diet for 4 days; assay type: ADME, organism-based; conditions: in vivo, po, 96 h
[4] = tested on: Rattus norvegicus; assay: Increase in liver weight in Wistar rat at 443 umol/kg/day administered through diet for 4 days; assay type: ADME, organism-based; conditions: in vivo, po, 96 h
[5] = tested on: Rattus norvegicus; assay: Hypolipidemic activity in Wistar rat assessed as reduction in plasma cholesterol level at 358 umol/kg/day administered through diet for 10 days; assay type: functional; conditions: 240 h
In short: (§2)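 Young male Wistar rats, 170-190 g at start, in groups of six, given compound mixed into Purina Lab Chow ad libitum for 4 or 10 days as stated. Daily dose was calculated from food consumption and body weight. Plasma was taken by cardiac puncture at the end and cholesterol measured by automated procedure. Results are % reduction versus a concurrent untreated control group, with Student's t test.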

[6] = tested on: Rattus norvegicus; assay: Increase in cholesterol level in Wistar rat liver at 96 umol/kg/day administered through diet for 10 days; assay type: ADME, organism-based; conditions: in vivo, po, 240 h
[7] = tested on: Rattus norvegicus; assay: Hypolipidemic activity in Wistar rat assessed as reduction in plasma cholesterol level at 193 umol/kg/day administered through diet for 10 days; assay type: functional; conditions: 240 h; in short: as §2
[8] = tested on: Rattus norvegicus; assay: Increase in cholesterol level in Wistar rat liver at 358 umol/kg/day administered through diet for 10 days; assay type: ADME, organism-based; conditions: in vivo, po, 240 h
[9] = tested on: Rattus norvegicus; assay: Hypolipidemic activity in Wistar rat assessed as reduction in plasma triglyceride level at 358 umol/kg/day administered through diet for 10 days; assay type: functional; conditions: 240 h
In short: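 Young male Wistar rats, 170-190 g at start, six per group, given compound mixed into Purina Lab Chow, fed ad libitum for 4 or 10 days. Daily dose calculated from food consumption and body weight. Rats bled by cardiac puncture at end of treatment. Plasma triglycerides determined by automated procedure. Expressed as percent reduction versus a concurrent untreated control group, Student's t test.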

[10] = tested on: Rattus norvegicus; assay: Increase in cholesterol level in Wistar rat liver at 193 umol/kg/day administered through diet for 10 days; assay type: ADME, organism-based; conditions: in vivo, po, 240 h
[11] = tested on: Rattus norvegicus; assay: Hypolipidemic activity in Wistar rat assessed as reduction in plasma triglyceride level at 193 umol/kg/day administered through diet for 10 days; assay type: functional; conditions: 240 h
In short: (§3)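 Young male Wistar rats, 170-190 g initial weight, six per group, fed drug mixed thoroughly into Purina Lab Chow ad libitum for the stated days; daily dose calculated from food consumption and body weight. Bled by cardiac puncture at end; plasma cholesterol and triglycerides by automated procedures, expressed as percent reduction versus simultaneous untreated controls; Student's t test.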

[12] = tested on: Rattus norvegicus; assay: Hypolipidemic activity in Wistar rat assessed as reduction in plasma cholesterol level at 96 umol/kg/day administered through diet for 10 days; assay type: functional; conditions: 240 h; in short: as §3
[13] = tested on: Rattus norvegicus; assay: Increase in liver weight in Wistar rat at 96 umol/kg/day administered through diet for 10 days; assay type: ADME, organism-based; conditions: in vivo, po, 240 h
[14] = tested on: Rattus norvegicus; assay: Increase in liver weight in Wistar rat at 358 umol/kg/day administered through diet for 10 days; assay type: ADME, organism-based; conditions: in vivo, po, 240 h
[15] = tested on: Rattus norvegicus; assay: Increase in liver weight in Wistar rat at 193 umol/kg/day administered through diet for 10 days; assay type: ADME, organism-based; conditions: in vivo, po, 240 h
[16] = tested on: Rattus norvegicus; assay: Hypolipidemic activity in Wistar rat assessed as reduction in plasma triglyceride level at 96 umol/kg/day administered through diet for 10 days; assay type: functional; conditions: 240 h
[17] = tested on: Rattus norvegicus; assay: Hypolipidemic activity in Wistar rat assessed as reduction in plasma triglyceride level at 583 umol/kg/day administered through diet for 10 days; assay type: functional; conditions: 240 h
[18] = tested on: Rattus norvegicus; assay: Inhibition of fatty acid biosynthesis in Ad Lib fed Wistar rat liver assessed as sodium [1-14C]acetate incorporation at 154 mg/kg/day administered through diet for 7 days measured 1 hr after labeled acetate challenge by liquid scintillation spectrometry (reference value: 27.2 +/- 4.8 x 10^-3 dpm); assay type: functional
[19] = tested on: Rattus norvegicus; assay: Increase in liver weight in Wistar rat at 410 umol/kg/day administered through diet for 4 days; assay type: ADME, organism-based; conditions: in vivo, po, 96 h
[20] = tested on: Rattus norvegicus; assay: Hypolipidemic activity in Wistar rat assessed as reduction in plasma cholesterol level at 314 umol/kg/day administered through diet for 10 days; assay type: functional; conditions: 240 h; in short: as §2
[21] = tested on: Rattus norvegicus; assay: Increase in liver weight in Wistar rat at 314 umol/kg/day administered through diet for 10 days; assay type: ADME, organism-based; conditions: in vivo, po, 240 h
[22] = tested on: Rattus norvegicus; assay: Hypolipidemic activity in Wistar rat assessed as reduction in plasma triglyceride level at 154 umol/kg/day administered through diet for 10 days; assay type: functional; conditions: 240 h; in short: as §3
[23] = tested on: Rattus norvegicus; assay: Increase in cholesterol level in Wistar rat liver at 314 umol/kg/day administered through diet for 10 days; assay type: ADME, organism-based; conditions: in vivo, po, 240 h
[24] = tested on: Rattus norvegicus; assay: Inhibition of cholesterol biosynthesis in meal fed Wistar rat liver assessed as sodium [1-14C]acetate incorporation at 95 mg/kg/day administered through diet for 7 days measured 1 hr after labeled acetate challenge by liquid scintillation spectrometry (reference value: 41.3 +/- 3.2 x 10^-3 dpm); assay type: functional
[25] = tested on: Rattus norvegicus; assay: Inhibition of cholesterol synthesis in Wistar rat liver assessed as drug incorporation into triglycerides administered for 2 weeks by gas chromatography; assay type: functional, organism-based
[26] = tested on: Rattus norvegicus; assay: Increase in liver weight in Wistar rat at 583 umol/kg/day administered through diet for 10 days; assay type: ADME, organism-based; conditions: in vivo, po, 240 h
[27] = tested on: Rhesus monkey; assay: Hypolipidemic activity in rhesus monkey assessed as reduction in plasma cholesterol level at 92 umol/kg/day administered for 28 days; assay type: functional; conditions: Macaca mulatta, 672 h
[28] = tested on: Rattus norvegicus; assay: Increase in cholesterol level in Wistar rat liver at 154 umol/kg/day administered through diet for 10 days; assay type: ADME, organism-based; conditions: in vivo, po, 240 h
[29] = tested on: Rattus norvegicus; assay: Hypolipidemic activity in Wistar rat assessed as reduction in plasma cholesterol level at 410 umol/kg/day administered through diet for 4 days; assay type: functional; conditions: 96 h; in short: as §2
[30] = tested on: Rattus norvegicus; assay: Inhibition of fatty acid biosynthesis in meal fed Wistar rat liver assessed as sodium [1-14C]acetate incorporation at 95 mg/kg/day administered through diet for 7 days measured 1 hr after labeled acetate challenge by liquid scintillation spectrometry (reference value: 182 +/- 22 x 10^-3 dpm); assay type: functional
[31] = tested on: Rattus norvegicus; assay: Hypolipidemic activity in Wistar rat assessed as reduction in plasma triglyceride level at 410 umol/kg/day administered through diet for 4 days; assay type: functional; conditions: 96 h
[32] = tested on: Rattus norvegicus; assay: Inhibition of cholesterol biosynthesis in Ad Lib fed Wistar rat liver assessed as sodium [1-14C]acetate incorporation at 154 mg/kg/day administered through diet for 7 days measured 1 hr after labeled acetate challenge by liquid scintillation spectrometry (reference value: 12.7 +/- 2.6 x 10^-3 dpm); assay type: functional
[33] = tested on: Rattus norvegicus; assay: Hypolipidemic activity in Wistar rat assessed as reduction in plasma cholesterol level at 154 umol/kg/day administered through diet for 10 days; assay type: functional; conditions: 240 h; in short: as §2
[34] = tested on: Rattus norvegicus; assay: Hypolipidemic activity in Wistar rat assessed as reduction in plasma cholesterol level at 583 umol/kg/day administered through diet for 10 days; assay type: functional; conditions: 240 h; in short: as §1
[35] = tested on: Rattus norvegicus; assay: Inhibition of fatty acid synthesis in Wistar rat liver assessed as drug incorporation into phospholipid administered for 2 weeks by gas chromatography; assay type: functional, organism-based
[36] = tested on: Rattus norvegicus; assay: Hypolipidemic activity in Wistar rat assessed as reduction in plasma triglyceride level at 314 umol/kg/day administered through diet for 10 days; assay type: functional; conditions: 240 h; in short: as §3
[37] = tested on: Rattus norvegicus; assay: Increase in cholesterol level in Wistar rat liver at 583 umol/kg/day administered through diet for 10 days; assay type: ADME, organism-based; conditions: in vivo, po, 240 h
[38] = tested on: Rattus norvegicus; assay: Increase in liver weight in Wistar rat at 154 umol/kg/day administered through diet for 10 days; assay type: ADME, organism-based; conditions: in vivo, po, 240 h
[39] = tested on: Rattus norvegicus; assay: Increase in cholesterol level in Wistar rat liver at 410 umol/kg/day administered through diet for 4 days; assay type: ADME, organism-based; conditions: in vivo, po, 96 h
[40] = tested on: Rhesus monkey; assay: Hypolipidemic activity in rhesus monkey assessed as reduction in plasma cholesterol level at 308 umol/kg/day administered for 28 days; assay type: functional; conditions: Macaca mulatta, 672 h
[41] = tested on: Rattus norvegicus; assay: Inhibition of cholesterol synthesis in Wistar rat liver assessed as drug incorporation into cholesterol ester administered for 2 weeks by gas chromatography; assay type: functional, organism-based
[42] = tested on: Rattus norvegicus; assay: Increase in liver weight in Wistar rat at 403 umol/kg/day administered through diet for 4 days; assay type: ADME, organism-based; conditions: in vivo, po, 96 h
[43] = tested on: Rattus norvegicus; assay: Hypolipidemic activity in Wistar rat assessed as reduction in plasma cholesterol level at 403 umol/kg/day administered through diet for 4 days; assay type: functional; conditions: 96 h; in short: as §2
[44] = tested on: Rattus norvegicus; assay: Hypolipidemic activity in Wistar rat assessed as reduction in plasma triglyceride level at 403 umol/kg/day administered through diet for 4 days; assay type: functional; conditions: 96 h
[45] = tested on: Rattus norvegicus; assay: Increase in cholesterol level in Wistar rat liver at 403 umol/kg/day administered through diet for 4 days; assay type: ADME, organism-based; conditions: in vivo, po, 96 h

Activity [3]: 0% | Activity [4]: 6%
SMILES: CCCCCCCCCCCCCCOc1ccc(C(=O)OCC)o1
inhibition in vivo at 443 µmol/kg [1]: 30% | inhibition in vivo at 443 µmol/kg [2]: 64%

Activity [6]: 0% | Activity [8]: 10% | Activity [10]: 11% | Activity [13]: 1% | Activity [14]: 3% | Activity [15]: 1%
SMILES: CCCCCCCCCCCCCCOc1ccc(C(=O)CC(=O)OCC)cc1
inhibition in vivo at 358 µmol/kg [5]: 30% | inhibition in vivo at 193 µmol/kg [7]: 20% | inhibition in vivo at 358 µmol/kg [9]: 59% | inhibition in vivo at 193 µmol/kg [11]: 43% | inhibition in vivo at 96 µmol/kg [12]: 13% | inhibition in vivo at 96 µmol/kg [16]: 44%

Activity [19]: 6% | Activity [21]: 15% | Activity [23]: 0% | Activity [26]: 33% | Activity [28]: 5% | Activity [37]: 0% | Activity [38]: 1% | Activity [39]: 12%
SMILES: CCCCCCCCCCCCCCOc1ccc(C(=O)O)o1 [TOFA]
inhibition in vivo at 583 µmol/kg [17]: 92% | Activity [18]: 22800 dpm | inhibition in vivo at 314 µmol/kg [20]: 38% | inhibition in vivo at 154 µmol/kg [22]: 27% | Activity [24]: 40800 dpm | inhibition [25]: inactive | inhibition in vivo at 92 µmol/kg [27]: 10% | inhibition in vivo at 410 µmol/kg [29]: 40% | Activity [30]: 60000 dpm | inhibition in vivo at 410 µmol/kg [31]: 75% | Activity [32]: 14900 dpm | inhibition in vivo at 154 µmol/kg [33]: 12% | inhibition in vivo at 583 µmol/kg [34]: 64% | inhibition [35]: Active | inhibition in vivo at 314 µmol/kg [36]: 61% | inhibition in vivo at 308 µmol/kg [40]: 24% | inhibition [41]: inactive

Activity [42]: 14% | Activity [45]: 1%
SMILES: CCCCCCCCCCCCCCOc1ccc(C(=O)n2ccnc2)o1
inhibition in vivo at 403 µmol/kg [43]: 22% | inhibition in vivo at 403 µmol/kg [44]: 39%
